Experimental data from ChEMBL document CHEMBL2406932, “Heteroaromatic and aniline derivatives of piperidines as potent ligands for vesicular acetylcholine transporter” (J Med Chem, 2013).

Tests used:
PC-12 [1] = assay: Selectivity ratio, ratio of Ki for sigma 2 receptor in rat liver homogenates to Ki for human VAChT expressed in rat PC12 cells; format: cell-based
PC-12 [2] = assay: Selectivity ratio, ratio of Ki for sigma 1 receptor in guinea pig brain homogenates to Ki for human VAChT expressed in rat PC12 cells; format: cell-based
[3] = target: T1, Vesicular acetylcholine transporter (Homo sapiens, UniProt Q16572); assay: Displacement of (-)-[3H]vesamicol from human VAChT expressed in rat PC12 cell membrane after 20 hrs; format: cell membranes, PC-12
T1 sequence (Q16572 whole entry): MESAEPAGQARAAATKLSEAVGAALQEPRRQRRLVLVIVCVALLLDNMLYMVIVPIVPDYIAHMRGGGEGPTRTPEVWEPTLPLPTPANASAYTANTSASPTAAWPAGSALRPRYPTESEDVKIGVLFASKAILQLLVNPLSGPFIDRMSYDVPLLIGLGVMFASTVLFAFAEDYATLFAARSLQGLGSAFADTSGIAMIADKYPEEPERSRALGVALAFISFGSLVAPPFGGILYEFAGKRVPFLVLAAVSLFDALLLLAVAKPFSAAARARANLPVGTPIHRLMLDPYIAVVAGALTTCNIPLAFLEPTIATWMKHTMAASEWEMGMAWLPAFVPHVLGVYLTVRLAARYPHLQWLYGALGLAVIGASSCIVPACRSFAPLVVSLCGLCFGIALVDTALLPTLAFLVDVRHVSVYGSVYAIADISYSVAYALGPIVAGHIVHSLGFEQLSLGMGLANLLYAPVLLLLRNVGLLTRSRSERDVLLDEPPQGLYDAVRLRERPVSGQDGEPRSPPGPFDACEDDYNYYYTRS

[4] = Displacement of [3H]DTG from sigma 2 receptor in rat liver membrane homogenates after 120 mins by scintillation counting analysis; format: cell membranes
How it was run: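 Rat liver membrane homogenate (~300 µg protein) with ~5 nM [3H]DTG plus 1 µM (+)-pentazocine to block sigma-1 sites, 120 min at room temperature, pH 7.4 Tris buffer. Nonspecific binding taken with 10 µM haloperidol. Filtration and scintillation counting.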

[5] = target: Sigma non-opioid intracellular receptor 1 (Cavia porcellus, UniProt Q60492); assay: Displacement of (+)- [3H]pentazocine from sigma 1 receptor expressed in guinea pig brain membrane homogenates by scintillation counting analysis; format: cell membranes
Sequence of Sigma non-opioid intracellular receptor 1 (Q60492 whole entry): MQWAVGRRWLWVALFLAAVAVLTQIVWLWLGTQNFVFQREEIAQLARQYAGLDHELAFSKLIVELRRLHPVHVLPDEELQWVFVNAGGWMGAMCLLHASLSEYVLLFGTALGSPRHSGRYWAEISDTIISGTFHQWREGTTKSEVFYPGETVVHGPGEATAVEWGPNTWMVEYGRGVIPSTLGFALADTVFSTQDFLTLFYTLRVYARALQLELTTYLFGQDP

[6] = tested as the 11C-labelled form

| Ki ([3]; pc-12) [nM] | Compound | Ratio Ki (PC-12 [1]; [6]) | Ratio Ki (PC-12 [2]; [6]) | Ki [3] [nM] | Ratio Ki (PC-12 [1]) | Ratio Ki (PC-12 [2]) | Ki [4] [nM] | Ki [5] [nM] |
| --- | --- | --- | --- | --- | --- | --- | --- | --- |
|  | CNc1ccc(C(=O)C2CCN([C@H]3Cc4ccccc4C[C@@H]3O)CC2)cc1 | 14700 | 1270 |  |  |  |  |  |
|  | O=C(c1cccs1)C1CCN([C@@H]2Cc3ccccc3C[C@H]2O)CC1 (racemic) |  |  | 5 |  |  |  |  |
|  | O=C(c1ccccc1)C1CCN([C@@H]2Cc3ccccc3C[C@H]2O)CC1 (racemic) |  |  |  | 74 | 51 | 320 |  |
|  | Nc1cccc2c1C[C@@H](N1CCC(C(=O)c3cccnc3)CC1)[C@H](O)C2 (racemic) |  |  | 118 | 43 | 170 | 5080 | 20300 |
|  | O=C(c1cncc(F)c1)C1CCN([C@@H]2Cc3ccccc3C[C@H]2O)CC1 (racemic) |  |  |  | 170 | 70 | 1690 | 709 |
|  | Cn1ccc(C(=O)C2CCN([C@@H]3Cc4ccccc4C[C@H]3O)CC2)cc1=O (racemic) |  |  |  | 32 | 51 | 2120 | 3350 |
|  | Cn1c(C(=O)C2CCN([C@@H]3Cc4ccccc4C[C@H]3O)CC2)cccc1=O (racemic) |  |  |  | 18 | 12 | 3340 | 2160 |
|  | O=C(c1ccc(F)nc1)C1CCN([C@@H]2Cc3ccccc3C[C@H]2O)CC1 (racemic) |  |  |  | 67 | 26 | 1750 | 682 |
|  | O=C(c1cccnc1F)C1CCN([C@@H]2Cc3ccccc3C[C@H]2O)CC1 (racemic) |  |  |  | 280 |  | 3530 | 1300 |
|  | CN(C)c1ccc(C(=O)C2CCN([C@@H]3Cc4ccccc4C[C@H]3O)CC2)cc1 (racemic) |  |  |  | 4400 | 44 | 4080 | 40.9 |
|  | CNc1ccc(C(=O)C2CCN([C@@H]3Cc4ccccc4C[C@H]3O)CC2)cc1 (racemic) |  |  |  | 2000 | 100 | 6180 | 305 |
|  | O=C(c1ccc(OCCF)nc1)C1CCN([C@@H]2Cc3ccccc3C[C@H]2O)CC1 (racemic) |  |  |  | 49 | 56 | 1860 | 2120 |
|  | O=C(c1ncccc1OCCF)C1CCN([C@@H]2Cc3ccccc3C[C@H]2O)CC1 (racemic) |  |  |  | 4 | 260 | 303 | 20000 |
|  | Cn1cccc1C(=O)C1CCN([C@@H]2Cc3c(N)cccc3C[C@H]2O)CC1 (racemic) |  |  |  | 180 | 200 | 6990 | 7660 |
|  | Cc1ccc(C(=O)C2CCN([C@@H]3Cc4c(N)cccc4C[C@H]3O)CC2)cn1 (racemic) |  |  | 48 |  |  | 27500 |  |
|  | COc1ccc(C(=O)C2CCN([C@@H]3Cc4c(N)cccc4C[C@H]3O)CC2)cn1 (racemic) |  |  | 23.3 | 220 | 120 | 10800 | 5680 |
|  | Cn1cccc1C(=O)C1CCN([C@@H]2Cc3cccc(N)c3C[C@H]2O)CC1 (racemic) |  |  |  | 4.9 | 4 | 11400 | 9240 |
|  | Cn1cccc1C(=O)C1CCN([C@@H]2Cc3ccccc3C[C@H]2O)CC1 (racemic) |  |  |  | 140 | 71 | 2550 | 1300 |
|  | Cn1ccc(C(=O)C2CCN([C@@H]3Cc4ccccc4C[C@H]3O)CC2)c1 (racemic) |  |  |  |  |  | 7710 | 3040 |
|  | O=C(c1cccnc1)C1CCN([C@@H]2Cc3ccccc3C[C@H]2O)CC1 (racemic) |  |  |  | 130 | 540 | 3030 | 12900 |
|  | Cc1ccc(C(=O)C2CCN([C@@H]3Cc4ccccc4C[C@H]3O)CC2)cn1 (racemic) |  |  |  |  |  | 3770 | 2120 |
|  | COc1ccc(C(=O)C2CCN([C@@H]3Cc4ccccc4C[C@H]3O)CC2)cn1 (racemic) |  |  | 8.36 |  |  | 2570 | 986 |
|  | COc1cccnc1C(=O)C1CCN([C@@H]2Cc3ccccc3C[C@H]2O)CC1 (racemic) |  |  |  | 13 | 170 | 1560 | 21000 |
| 1.68 | Nc1ccc(C(=O)C2CCN([C@@H]3Cc4ccccc4C[C@H]3O)CC2)cc1 (racemic) |  |  |  |  |  |  |  |
|  | O=C(c1ccc(F)cc1)C1CCN([C@@H]2Cc3ccccc3C[C@H]2O)CC1 (relative stereo) |  |  |  |  |  | 251 |  |
|  | CNc1ccc(C(=O)C2CCN(C3Cc4ccccc4CC3O)CC2)cc1 (single isomer, unassigned; (+)) |  |  | 19 | 408 | 61.5 | 7760 | 1170 |
